# Screening data: PubChem BioAssay, The Scripps Research Institute Molecular Screening Center
# This is a sample that favours compounds with a hit; in the whole collection about 1.3% have one here.
# PME-1 inh = PME-1 (human) inhibition | hit rate 0.53% among 320,000 | recombinant PME-1, FP-Rh probe fluorescence polarization | inhibition, % at 5.9 µM | AID 2130 | Q9Y570;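 active = inhibition above the campaign mean of all compounds plus 3 SD, cut at about 26% in these data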;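 note: competitive labeling of PME-1 active site by serine hydrolase directed probe; 0% = PME-1 with DMSO and 100% = wells lacking PME-1 enzyme; inhibitors block probe labeling so polarization falls and inhibition rises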
# Target sequence (Q9Y570 whole entry, looked up): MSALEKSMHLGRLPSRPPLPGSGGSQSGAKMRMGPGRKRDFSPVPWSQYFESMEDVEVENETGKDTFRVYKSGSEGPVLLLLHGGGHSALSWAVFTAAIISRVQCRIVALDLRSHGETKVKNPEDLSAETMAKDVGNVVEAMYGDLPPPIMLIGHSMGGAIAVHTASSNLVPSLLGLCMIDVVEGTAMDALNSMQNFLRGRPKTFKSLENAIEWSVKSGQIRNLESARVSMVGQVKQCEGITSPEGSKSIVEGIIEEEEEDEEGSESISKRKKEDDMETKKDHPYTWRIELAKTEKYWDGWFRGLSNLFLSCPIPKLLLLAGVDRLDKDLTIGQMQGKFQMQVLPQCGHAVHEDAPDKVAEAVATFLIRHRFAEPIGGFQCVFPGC
# Fam108B inh = Fam108B inhibition, counter-screen for RBBP9 inhibitors. inhibition, % at 9.51 µM. hit rate 0.33% among 300,000. recombinant Fam108B, FP-Rh probe fluorescence polarization;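 active = inhibition above the screen mean inhibition plus 3 SD, computed separately per campaign, cut at about 18% in these data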;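 note: inhibitors lower polarization as less probe binds the enzyme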
# RBBP9 inh = inhibitors of human serine hydrolase RBBP9. hit rate 0.2% among 220,000. inhibition, % at 7.94 µM. O75884. recombinant RBBP9, FP-Rh probe fluorescence polarization;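 active = inhibition above the campaign mean of all tested compounds plus 3 SD, cut at about 14% in these data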;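 note: plate controls were DMSO wells with RBBP9 for no effect and wells lacking RBBP9 protein for full effect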
#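 System: RBBP9 protein / Buffer or medium: Tris/NaCl buffer pH 8.0 with 0.1% Pluronic / Probe or stimulus: Serine-hydrolase probe FP-Rh, 375 nM pre-mixing / Dosing: 7.94 µM single dose, 0.794% DMSO / Times: enzyme-compound preincubation 30 min, then probe labeling 45 min, 25 °C / Technique: fluorescence polarization (mP), excitation 525 nm, emission 598 nm / Replication: singlicate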
# PAD4 FP inh = PAD4 (human) enzyme inhibition; Q9UM07; recombinant PAD4, RCA probe fluorescence polarization; inhibition, % at 6.36 µM; hit rate 0.41% among 330,000;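 active = percent inhibition above a cutoff equal to the mean of all tested compounds plus 3 SD, cut at about 15% in these data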;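 note: 0% = PAD4 with RCA probe and DMSO and 100% = probe without PAD4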
# LYPLA2 inh = counter-screen for PME1 inhibitors: inhibitors of human LYPLA2; O95372; recombinant LYPLA2, FP-Rh probe fluorescence polarization; inhibition, % at 5.9 µM; hit rate 0.38% among 320,000; AID 2177;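 active = inhibition above the screen-wide mean plus 3 SD, limit set per campaign, cut at about 26% in these data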;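 note: 0% = LYPLA2 with DMSO and 100% = wells lacking LYPLA2 enzyme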
# Target sequence (O95372 whole entry, looked up): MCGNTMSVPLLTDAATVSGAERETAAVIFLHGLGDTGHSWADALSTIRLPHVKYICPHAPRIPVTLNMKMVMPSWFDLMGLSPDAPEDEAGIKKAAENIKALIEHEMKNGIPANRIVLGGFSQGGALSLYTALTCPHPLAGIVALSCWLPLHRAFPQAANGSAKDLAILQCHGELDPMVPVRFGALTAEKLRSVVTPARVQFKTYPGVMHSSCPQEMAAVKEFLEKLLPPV
# LYPLA1 inh = blocks human lysophospholipase 1, a PME1 counter-screen | recombinant LYPLA1, FP-Rh probe fluorescence polarization | inhibition, % at 5.9 µM | hit rate 0.16% among 320,000 | AID 2174;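 active = inhibition above the mean of all tested compounds plus 3 SD, set per campaign, cut at about 14% in these data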;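 note: inhibitors block serine hydrolase probe labeling of LYPLA1 so polarization falls; 0% = enzyme with DMSO and 100% = wells lacking LYPLA1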
# Fam108b confirm = confirmation of mouse Fam108b serine hydrolase inhibitors; shares compounds with Fam108B inh; recombinant Fam108b, FP-Rh probe fluorescence polarization; inhibition, % at 9.51 µM; hit rate 44% among 930;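 active = inhibition above a limit from the primary screen, the mean over all compounds plus 3 SD, cut at about 19% in these data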;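 note: 0% = median of active Fam108b wells and 100% = catalytically dead S170A mutant; inhibitors free the probe so polarization falls as inhibition rises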
# Fam108b inh = mouse ABHD17B inhibition. shares compounds with Fam108B inh. recombinant Fam108b, gel-based ABPP, fluorophosphonate probe. inhibition, % at 20 µM. hit rate 44% among 260; in the data active = inhibition above about 40%
# LYPLA1 conf = LYPLA1 (human) inhibition, confirmation counter-screen; shares compounds with LYPLA1 inh; recombinant LYPLA1, FP-Rh probe fluorescence polarization; inhibition, % at 5.9 µM; hit rate 69% among 480;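 active = mean inhibition across replicates above the hit cutoff set in the primary screen, cut at about 15% in these data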;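 note: loss of FP-Rh probe labeling of LYPLA1 seen as lower polarization; 0% = LYPLA1 with DMSO and 100% = wells lacking LYPLA1 enzyme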
# LYPLA2 confirm = LYPLA2 (human) inhibition, confirmation counter-screen | shares compounds with LYPLA2 inh | recombinant LYPLA2, FP-Rh probe fluorescence polarization | inhibition, % at 5.9 µM | hit rate 72% among 1,100 | AID 2232;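 active = mean inhibition across replicates above the hit cutoff set in the primary screen, cut at about 26% in these data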;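 note: blocked labeling of the enzyme by serine hydrolase FP-Rh probe lowers polarization; 0% = enzyme with DMSO and 100% = wells lacking LYPLA2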
# * marks the source's active call; other numbers are inactive results; x = no result given.
SMILES,PME-1 inh,Fam108B inh,RBBP9 inh,PAD4 FP inh,LYPLA2 inh,LYPLA1 inh,Fam108b confirm,LYPLA1 conf,others
O=C(Nc1ccc(-c2csc(Nc3cccc(C(F)(F)F)c3)n2)cc1)c1ccccc1,-3,10,x,3,-25,-24,x,x,
O=C(Nc1cc(Sc2ccccn2)cc([N+](=O)[O-])c1)c1ccc([N+](=O)[O-])cc1,4,19*,1,-2,57*,-13,5,x,LYPLA2 confirm=13
O=c1[nH]c(SCc2ccccc2[N+](=O)[O-])nc2nc[nH]c12,-9,-1,-3,-3,-4,-6,x,x,
Cn1c(O)c(/C=N/NC(=O)c2cc3ccccc3cc2O)c2ccccc21,70*,36*,x,1,3,15*,31*,16*,
N=C1CCC(=N)c2c1c(O)c1ccccc1c2O,64*,39*,13,43*,42*,31*,11,10,LYPLA2 confirm=25
C=CCn1c(O)c(N=NC(=S)Nc2ccc(OC)cc2)c2ccccc21,-6,13,1,-5,7,30*,x,33*,
Cc1ccccc1N=Nc1c(O)n(C)c2ccccc12,2,0,x,-4,2,2,x,x,
COc1ccc(O)c(/C=N/NC(=S)Nc2cccnc2)c1,12,12,4,-3,4,2,x,x,
CN(C)c1ccc(/C=C(\C#N)C(=O)NCc2ccco2)cc1,18,29*,-7,11,25,22*,-8,14,
CCOC(=O)C(Cc1ccccc1)C(=O)Nc1nccs1 (configuration not stated),1,10,-11,-2,5,4,x,x,
CCN(c1ccc(NC(=O)c2ccc(N3CCCC3=O)cc2)cc1)C(C)C,7,5,x,-3,0,16*,x,17*,
Cc1cc(NS(=O)(=O)c2ccc(Nc3nc(-c4sc(NC(=O)c5ccccc5)nc4C)cs3)cc2)no1,81*,-9,1,-15,59*,41*,x,37*,LYPLA2 confirm=37*
Cc1ccsc1C1Nc2ccc3ncccc3c2C2=C1C(=O)CC(C)(C)C2 (configuration not stated),17,4,2,-5,11,16*,x,11,
COc1cccc(CNC(=O)COC(=O)C23CC4CC(CC(Cl)(C4)C2)C3)c1,x,x,x,-2,x,x,x,x,
NC(=O)C1CCN(C2=C(Cl)C(=O)c3ccccc3C2=O)CC1,22,51*,-1,8,42*,7,59*,x,Fam108b inh=0;LYPLA2 confirm=36*
O=C(O)c1ccc(NC(=O)c2ccc3c(c2)C(=O)N(c2ccccc2)C3=O)cc1,-4,-2,x,0,3,4,x,x,
O=C(C1=COCCO1)N(Cc1nnc(-c2ccccc2Cl)o1)C1CC1,-3,x,x,3,4,2,x,x,
CCOc1cc2nc(-c3ccc(OC)c(OC)c3)nc(NCCCN3CCOCC3)c2cc1OC,-9,10,0,-3,-8,-7,x,x,
O=C1NC(=Nc2ccccc2Cl)S/C1=C\c1cc([N+](=O)[O-])ccc1O,-19,33*,x,-11,4,27*,42*,31*,Fam108b inh=30
O=C(COc1ccccc1Cl)Nc1ccc(N2CCCC2)cc1,1,-1,x,-7,27*,33*,x,1,LYPLA2 confirm=-2
CCCCN(C(=O)C1CC1)C1CCS(=O)(=O)C1 (configuration not stated),-4,1,x,1,3,2,x,x,
Cc1ccc(S(=O)(=O)c2nc(-c3ccccc3F)oc2N2CC(C)OC(C)C2)cc1 (configuration not stated),-3,3,x,-2,4,0,x,x,
Oc1ccccc1-c1ccn[nH]1,x,x,x,-4,x,x,x,x,
COc1cccc(/C=N/NC(=O)c2ccc3nc[nH]c3c2)c1O,1,-4,-4,-1,3,0,x,x,
CC(C)=CCC/C(C)=C/CC/C(C)=C/CC/C(C)=C/CC1=C(C)C(=O)c2ccccc2C1=O,3,1,x,-4,7,-1,x,x,
SMILES,PME-1 inh,Fam108B inh,RBBP9 inh,PAD4 FP inh,LYPLA2 inh,LYPLA1 inh,Fam108b confirm,LYPLA1 conf,others
O=C(Nc1ccccc1C(=O)O)/C(=C/c1ccc([N+](=O)[O-])cc1)NC(=O)c1ccc(Br)o1,-1,-2,2,3,-9,-3,x,x,
O=C(C1CCC(Cn2c(=O)[nH]c3ccccc3c2=O)CC1)N1CCN(c2ccccc2)CC1 (configuration not stated),5,1,-2,-6,20,6,x,x,
CCCOc1ccc(/C(CC)=N/NC(=O)C2(C)CC2(Br)Br)cc1 (configuration not stated),25,41*,-4,12,28*,17*,3,3,
CC(NC(=O)C1c2ccccc2Oc2ccccc21)C1CCCO1 (configuration not stated),10,-1,-10,-1,3,0,x,x,
O=C(O)C1CCN(C(=O)c2ccccc2Cl)CC1,2,-1,1,4,-7,0,x,x,
O=C(c1ccc(S(=O)(=O)N2CCCCC2)cc1)N1CCN(CCN2C(=O)c3cccc4cccc(c34)C2=O)CC1,4,3,4,-6,35*,20*,x,42*,LYPLA2 confirm=60*
CN1/C(=C\C=C2/C(=O)Oc3ccccc3C2=O)C(C)(C)c2ccccc21,-186,139*,-3,-8,-213,51*,-132,-60,
COc1cccc(/C=N/NC(=O)c2cc3c(OC)ccc(OC)c3[nH]2)c1O,42*,27*,x,-4,5,-1,14,x,
CCOc1ccc(C(=O)Nc2cc(S(=O)(=O)Nc3ccccc3Cl)ccc2N2CCOCC2)cc1,6,-4,-9,-1,0,0,x,x,
CCOc1ccccc1/C=N/NC(=O)c1cccc(S(=O)(=O)N(CC)CC)c1,3,-2,-7,1,-1,-3,x,x,
Nc1ccc(N2CCCCC2)c2nonc12,34*,67*,-8,69*,90*,79*,-4,4,LYPLA2 confirm=0
O=C(COc1ccc(Cl)cc1)N1CCN(c2ccc([N+](=O)[O-])c(N3CCOCC3)c2)CC1,3,3,-5,1,32*,68*,x,75*,LYPLA2 confirm=29*
O=C(CSc1nnc(Cc2csc(Nc3cccc(Cl)c3)n2)o1)N1CCc2ccccc21,7,19*,-8,-7,-9,-12,-13,x,
Cc1cc2oc(C(=O)Nc3ccc(S(=O)(=O)Nc4onc(C)c4C)cc3)cc(=O)c2cc1Cl,-3,11,-9,-4,9,20*,x,22*,
